Hits are enriched below; roughly 4.8% of the tested compounds scored in any of these assays.
ERa SRC1 inh = ER-alpha (human) coactivator binding inhibition; TR-FRET ER-alpha LBD / SRC-1 peptide, estradiol-bound; P03372; 86,000 tested, 1.7% active; inhibition, % at 25.6 µM; in the data active = inhibition above about 50%;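 also: 0% = receptor plus peptide control and 100% = peptide only without receptor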
ERb SRC1 inh = ER-beta (human) coactivator binding inhibition; inhibition, % at 25.6 µM; Q92731; TR-FRET ER-beta LBD / SRC1-Cy5 peptide binding; receptor agonist-loaded with 1 µM estradiol; 86,000 tested, 1.3% active;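 active = compounds whose percent inhibition of the receptor-coactivator binding signal exceeds about 50% in the single-dose screen, limit read from the data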;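 also: 0% = receptor plus peptide wells without compound and 100% = peptide-only wells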
Pyk2 oligo antag = Pyk2 (human) oligomerization antagonism; AID 1347419; Q14289; 99,000 tested, 0.83% active; Q293 cells, Pyk2 FERM NanoBiT luminescence; active compounds read low; z-score (the deposit names both 25 µM and 10 µM);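 active = Z-score of -3 or lower, scaled per plate to the spread of control and sample wells; inactive = z-score above -3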;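 also: negative z-score means lost luminescence so less FERM oligomerization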
SF1 activator = activates the human nuclear receptor SF-1 | Q13285 | CHO-K1 Gal4-SF-1 LBD luciferase reporter; % increase over DMSO SF-1-specific signal | activation, % at 10 µM | 65,000 tested, 1.9% active | AID 522;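 active = activation above the mean activation of all tested compounds plus 3 SD, cut at about 50% in these data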
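Test system: CHO-K1 cells co-transfected with Gal4 DBD–human SF-1 LBD, 5xGal4 luciferase reporter. Quantity: 4,000 cells per well. Compound: 10 µM only. Incubation: compound added 1 h post-seeding, 20 h exposure at 37 °C, 5% CO2. Detection: SteadyLite luciferase luminescence. Replication: one test per compound.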
ERa SRC1 pot = ER-alpha (human) coactivator binding potentiation. TR-FRET ERalpha-LBD/SRC-Cy5 coactivator binding, 2 h; 100 = basal binding, no effect. coactivator binding (% of control), % at 25.6 µM. AID 639. 86,000 tested, 1.3% active. P03372; in the data active = activity above about 200%;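 also: binding measured in presence of low estradiol as agonist stimulus; 0% = peptide alone without receptor and 100% = receptor with peptide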
RORA act = RORA (human) activation; CHO-K1 Gal4-RORA LBD luciferase reporter, luminescence; percent increase over mock-subtracted basal signal; activation, % at 10 µM; 65,000 tested, 1.5% active;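 active = activation above the mean of all tested compounds plus 3 SD, cut at about 49% in these data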;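 also: 0% = DMSO-treated RORA cells and 100% = added signal equal to DMSO minus mock-transfected cells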
Target sequence (P35398 whole entry, looked up, the tested form may be a part): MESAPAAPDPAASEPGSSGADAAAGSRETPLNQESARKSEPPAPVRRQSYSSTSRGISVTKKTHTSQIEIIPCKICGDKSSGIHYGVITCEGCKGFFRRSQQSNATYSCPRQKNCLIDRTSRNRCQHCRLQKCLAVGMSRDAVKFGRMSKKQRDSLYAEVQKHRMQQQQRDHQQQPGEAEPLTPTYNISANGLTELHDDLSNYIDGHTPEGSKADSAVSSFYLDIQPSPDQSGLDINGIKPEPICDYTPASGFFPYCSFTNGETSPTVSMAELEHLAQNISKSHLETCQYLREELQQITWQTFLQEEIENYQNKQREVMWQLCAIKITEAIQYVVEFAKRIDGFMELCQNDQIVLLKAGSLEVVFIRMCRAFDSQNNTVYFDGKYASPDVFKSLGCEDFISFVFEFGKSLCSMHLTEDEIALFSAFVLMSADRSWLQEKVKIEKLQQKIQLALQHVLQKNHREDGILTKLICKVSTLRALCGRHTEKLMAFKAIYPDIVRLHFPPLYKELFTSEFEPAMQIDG
* marks the source's active call; other numbers are inactive results; nt = no result given; [ ] = remark or other dose.

SMILES	ERa SRC1 inh	ERb SRC1 inh	Pyk2 oligo antag	SF1 activator	ERa SRC1 pot	RORA act
CCOC(=O)C1=C(O)/C(=C\c2ccc(CNC(=O)C(=O)Nc3ccccc3)o2)N=C1C	81.2*	71.5*	0.04	nt	37.9	nt
CCCCCCc1ccc(-c2ncc(N)cn2)cc1	-7.8	-2.4	-2.25	58.6*	82.8	50.2*
Cc1cc(C)n(Cc2cc(C)c(Cn3nc(C)cc3C)cc2C)n1	nt	nt	nt	-3.2	nt	-22.4
CCOc1ccccc1-c1nc(-c2cc3ccccc3nc2OC)no1	9.8	66.6*	-1.63	-8.0	164.9	16.3
CCC(Sc1nncn1C)C(=O)Nc1ccccc1OC (configuration not stated)	-2.9	-2.5	0.33	-1.3	100.1	3.5
COC(=O)c1cc(=O)n(CCc2ccc(OC)c(OC)c2)c(=Nc2ccc(F)c(Cl)c2)s1	-6.5	-5.4	nt	nt	100.8	nt
Cc1ccc(-c2cc(-c3ccc4c(c3)OCO4)c(C#N)c(N)n2)o1	82.3*[fluorescence artefact?]	27.0	-0.98	8.7	17.6	-13.1
N#Cc1cc2cc3c(cc2nc1SCC(=O)OC1CCCCC1)OCO3	32.4	42.6	-1.39	-0.9	231.0*[fluorescence artefact?]	-9.3
CCOc1ccc(-c2nc(S(=O)(=O)c3ccccc3)c(NCc3cccnc3)o2)cc1	-2.3	-8.8	-3.32*	-14.1	91.8	-6.8
CCOC(=O)C1CCN(S(=O)(=O)C(F)(F)c2nc3ccccc3s2)CC1	5.4	-1.9	0.61	32.0	47.6	71.0*
CN1CC2(C)CN(C(c3ccccc3)c3ccccc3)CC(C)(C1)C2O (configuration not stated)	44.4	57.1*	0.24	3.4	84.3	2.8
CC(C)CN(C(=O)COC(=O)c1cc2c(s1)CCC2)C1CCS(=O)(=O)C1 (configuration not stated)	80.4*	74.5*	0.26	-12.7	23.3	23.3
C#CC(CC)(CC)NC(=S)Nc1cccc(C(C)=O)c1	nt	nt	0.19	nt	nt	nt
CCC(Sc1ncnc2sc(C)c(C)c12)C(=O)OC (configuration not stated)	63.2*[fluorescence artefact?]	60.6*	1.95	nt	41.9	nt
CCOC(=O)c1c(C)[nH]c(C)c1C(=O)CSc1nnc(-c2ccc(OC(F)F)cc2)o1	45.6	23.8	0.3	nt	276.2*	nt
O=C(CSc1nc2ccccc2c(=O)[nH]1)Nc1ccc(S(=O)(=O)N2CCCC2)cc1	0.6	-13.1	0.02	-10.7	100.7	-12.1
O=C(O)c1ccc2c(c1)OCCO2	77.1*[fluorescence artefact?]	2.8	2.01	nt	109.9	nt
O=C(Nc1ccc2nc(-c3ccccc3)oc2c1)c1ccco1	-3.5	-6.2	-2.08	31.4	101.4	22.9
O=C(O)C1Nc2c(C(=O)N3CCOCC3)cccc2C2C=CCC12 (configuration not stated)	70.0*	82.2*	0.82	3.5	19.9	-9.4
O=S(=O)(Nc1ccc(S(=O)(=O)N2CCCCC2)cc1)c1ccc(Br)s1	-1.8	2.6	-1.39	-8.1	98.2	-17.0
CS/C(=N\S(=O)(=O)c1ccc(Cl)cc1)c1ccccc1	nt	nt	1.06	nt	nt	nt
N=c1c(-c2nc3ccccc3[nH]2)cc(C(=O)c2cccs2)nn1-c1ccccc1	91.8*[fluorescence artefact?]	62.5*[fluorescence artefact?]	-2.58	nt	61.3	nt
C=CCn1c(SCc2c(C)noc2C)nnc1C1COc2ccccc2O1 (configuration not stated)	2.7	0.2	0.56	-1.5	113.1	-3.5
COc1ccc(C(=O)N2CCC(C(=O)Nc3ccccc3OC)CC2)cc1	-14.4	-15.2	-0.52	-15.6	222.7*[fluorescence artefact?]	-5.9
CC(C)CN(CC(C)C)c1nnc(N)s1	-6.8	1.9	nt	-13.9	99.0	14.5
SMILES	ERa SRC1 inh	ERb SRC1 inh	Pyk2 oligo antag	SF1 activator	ERa SRC1 pot	RORA act
CC(C)OCCCNc1ncnc2c1[nH]c1ccccc12	1.2	-3.3	-0.23	-40.0	111.2	-42.0
O=C(c1ccc(-c2nnc(-c3ccccc3)o2)cc1)N1CCCCCC1	1.9	-7.4	0.01	1.0	108.7	60.3*
O=C1c2ccccc2C(=O)N1CCCOc1ccccc1	19.3	17.1	-0.17	44.1	103.0	36.4
COC(=O)C1=C(C)N(C)C(C)=C(C(=O)OC)C1c1ccc(F)c(Br)c1	0.8	-5.6	-3.2*	-12.2	89.2	1.8
O=S1(=O)N=C(Nc2ccc(N3CCOCC3)cc2)c2ccccc21	-24.9	51.0*[fluorescence artefact?]	0.12	22.0	80.1	24.5
CC(=O)Oc1ccc2ccccc2c1C(NC(=O)Cc1ccccc1)c1ccccc1 (configuration not stated)	nt	nt	-3.97*	nt	nt	nt
Nc1ccc(-c2nc3ccccc3[nH]2)cc1	-1.4	-2.1	nt	56.0*	108.8	38.2
Cc1noc(C)c1S(=O)(=O)N1CCC(C(=O)NC2CCCc3ccccc32)CC1 (configuration not stated)	3.0	5.6	-0.01	10.2	78.0	31.7
O=C(C1=COCCO1)N1CCN(S(=O)(=O)c2cccc(Cl)c2Cl)CC1	-9.1	59.8*[fluorescence artefact?]	0.38	-12.8	107.2	-17.6
O=C(Cc1ccc(S(=O)(=O)N2CCOCC2)s1)Nc1ccc2c(c1)CCC2	16.4	20.1	-1.33	23.4	105.2	5.0
O=C(CCCn1c(=S)[nH]c2cc3c(cc2c1=O)OCO3)N1CCN(c2ccc(Cl)cc2)CC1	66.0*	27.4	-0.85	-16.6	73.5	10.3
Cn1c(CSCc2ccc(Cl)cc2)nnc1SCC(=O)Nc1nc2ccccc2s1	-15.0	-12.9	1.59	nt	104.1	nt
CC(C)CC(C(=O)Nc1oc(-c2ccccc2)c(-c2ccccc2)c1C#N)N1C(=O)c2ccccc2C1=O (configuration not stated)	0.5	-6.5	-3.74*	nt	96.4	nt
CCN(CC(=O)Nc1ccccc1Br)Cc1nc2ccccc2c(=O)[nH]1	-11.1	-10.4	-0.09	nt	91.7	nt
Cc1ccc2nc(SCC(=O)Nc3cc(C(F)(F)F)ccc3N3CCOCC3)[nH]c2c1	-1.5	1.8	-3.55*	nt	101.7	nt
COc1ccc(-c2nc(SC)n(C(=O)c3ccco3)n2)cc1	32.1	20.0	0	58.0*	127.0	30.0
Cc1nc(/C=[N+](\[O-])C(C)(C)/C=N/O)n(O)c1C	-4.9	55.6*[fluorescence artefact?]	0.24	-3.3	114.5	-13.1
C/C(N)=C(/C#N)C(=O)CSc1nnc(SCc2ccc(Cl)cc2)s1	22.7	39.6	-1.71	-3.5	60.0	-11.2
Cn1c(C(=O)NCC2CCCO2)cc2oc3ccccc3c21 (configuration not stated)	nt	nt	-0.19	49.7*	nt	59.0*
CCOC(=O)C1=C(C)NC(C)=C(C(=O)OCC)C1C(=O)OCC(=O)N1CCc2ccccc2C1	15.7	4.0	0.11	3.6	95.2	-6.4
Fc1ccccc1Cc1nnc2n1N=C(c1ccc(Cl)cc1)CS2	-4.5	7.1	0.52	nt	112.3	nt
Cc1sc(NC(=O)c2ccc(Br)s2)c(C(N)=O)c1C	-2.0	11.4	-2.15	nt	167.9	nt
Cc1oc(-c2ccc(Cl)cc2)nc1CN1CCCC(C(=O)N2CCN(C(=O)c3ccco3)CC2)C1 (configuration not stated)	-9.0	-10.9	nt	-13.1	96.0	-3.3
CCCc1cc(-c2nc(N)ncc2-c2ccc3c(c2)OCCCO3)c(O)cc1OC	15.7	8.9	-3.06*	-1.9	57.2	4.2
Fc1ccccc1CSc1nnc(-c2ccccc2)o1	-6.2	-2.6	-0.5	57.8*	138.7	41.2
COc1ccc2c(c1)c(=O)oc1cc(OCC(=O)N3CCC(C)CC3)ccc12	59.1*	59.7*	0.63	-17.3	133.0	9.6
O=C(CCCCCn1c(SCc2ccncc2)nc2ccccc2c1=O)NCc1ccco1	57.4*[fluorescence artefact?]	44.1	-0.08	7.5	108.2	-8.6
